# Assay results taken from article PMC7424737 (ACS Omega, 2020).
# Key:
# [1] = test system: TMV; assay: Anti-TMV curative activity in vivo, half-leaf method; parameters: species or system tobacco mosaic virus; settings: against TMV in vivo at 500 mg/L (500 μg/mL); average of three replicates ± SD
# Method in brief: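 Five-leaf-stage tobacco plants were dusted with emery and rub-inoculated with TMV. After 0.5 h the emery was rinsed off with water and the leaves left to dry. Test compound solution went on the left half-leaf and blank solution on the right. Lesions were counted per half 3–4 days later, and inhibition (%) was calculated from treated versus blank counts. Three repeats; ribavirin positive control.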
# [2] = test system: TMV; assay: Anti-TMV inactivation; format: in vivo; settings: Tobacco mosaic virus, read-out: EC50 of inactivation effect activity
# Method in brief: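 TMV was mixed with test compound for 0.5 h. The mixture was rubbed onto the right half-leaf of tobacco plants, and the left half received the same virus dose alone. Lesions were counted 3–4 days later. Inhibition (%) was calculated from lesion numbers versus the blank-control half. Three repeats; ribavirin positive control.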
# [3] = biological target: T1, TMV-coat protein (TMV-CP) (Tobacco mosaic virus, UniProt P69687); assay: Microscale thermophoresis; format: binding
# T1 sequence (P69687 2-159 limits assumed): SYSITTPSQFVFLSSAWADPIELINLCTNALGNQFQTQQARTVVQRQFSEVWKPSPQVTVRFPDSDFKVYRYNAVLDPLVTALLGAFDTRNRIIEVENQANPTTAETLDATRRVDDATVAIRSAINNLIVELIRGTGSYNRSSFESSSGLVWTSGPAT
# Method in brief: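 Test compound binding to TMV coat protein was measured by microscale thermophoresis to give a dissociation constant (Kd). Ningnanmycin and ribavirin served as positive controls. Each test was repeated three times.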
smiles,measurement,setting,value
NC(=O)c1ncn([C@@H]2O[C@H](CO)[C@@H](O)[C@H]2O)n1 [ribavirin],curative effect activity,[1],49.3 ± 7.5%
same,EC50,[2],138 ± 4.2 mg/L
same,Kd,[3],223 ± 66.2 µM
